The text below walks through data of ChEMBL document CHEMBL1649115, “Enhanced susceptibility to antifungal oligopeptides in yeast strains overexpressing ABC multidrug efflux pumps” (Antimicrob Agents Chemother, 2008).

Each structure is given as a SMILES string. Values after ≈ are worked out from the molar mass of the structure shown. Non-standard residues stand in square brackets, D forms with d. Residues, ends and D or L forms follow the SMILES beside them. Phe(3-F) = N[C@@H](Cc1cccc(F)c1)C(=O)O

The test system of series [1] is Saccharomyces cerevisiae. Description: Antifungal activity against Saccharomyces cerevisiae ADCDR1 expressing Candida albicans CDR1 efflux pump in YNPG medium containing 1 mg/ml […] after 24 hrs by microdilution method. It counts as functional. Conditions: ADCDR1, 24 h.
Series [2] has as its system Saccharomyces cerevisiae. Description: Drug uptake in Saccharomyces cerevisiae ADMDR1 expressing Candida albicans MDR1 efflux pump at 200 uM pretreated for 10 mins measured after 60 mins by fluorescamine staining. To be noted: in vivo, 1 h. It counts as ADME, organism-based.
For series [3], the system named is Candida albicans. As to the kind of experiment: Antifungal activity against fluconazole sensitive Candida albicans isolate B3 in RPMI-1640 buffered medium after 24 hrs by microdilution method. The class given is functional. Conditions: Candida albicans, isolate B3, 24 h; read-out: MIC. The essentials:
(§1)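 C. albicans cells were grown in 2% glucose, 1% yeast extract, 1% Bacto peptone medium before testing. […] CARE-2 fingerprinting confirmed that each pair is a single strain.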
(In general: Broth dilution looks for growth in wells or tubes with falling amounts of substance.)

In series [4] the test system is Saccharomyces cerevisiae. As to the kind of experiment: Drug uptake in Saccharomyces cerevisiae ADCDR1 expressing Candida albicans CDR1 efflux pump at 200 uM pretreated for 10 mins measured after 60 mins by fluorescamine staining. The class given is ADME, organism-based. To be noted: in vivo, 1 h.
Series [5] relates to Saccharomyces cerevisiae. Description: Antifungal activity against Saccharomyces cerevisiae ADCDR2 expressing Candida albicans CDR2 efflux pump in YNPG medium containing 1 mg/ml […] after 24 hrs by microdilution method. The class given is functional. To be noted: ADCDR2, 24 h.
Series [6] relates to Saccharomyces cerevisiae. Description: Antifungal activity against Saccharomyces cerevisiae ADMDR1 expressing Candida albicans MDR1 efflux pump in YNPG medium containing 1 mg/ml […] after 24 hrs by microdilution method. It counts as functional. Conditions: ADMDR1, 24 h.
In series [7] the test system is Candida albicans. As to the kind of experiment: Antifungal activity against fluconazole sensitive Candida albicans isolate Gu4 in RPMI-1640 buffered medium after 24 hrs by microdilution method. Conditions: Candida albicans, isolate Gu4, 24 h; read-out: MIC. It counts as functional. The essentials:
as §1

The test system of series [8] is Saccharomyces cerevisiae. As to the kind of experiment: Drug uptake in Saccharomyces cerevisiae ADCDR2 expressing Candida albicans CDR2 efflux pump at 200 uM pretreated for 10 mins measured after 60 mins by fluorescamine staining. It counts as ADME, organism-based. Conditions: in vivo, 1 h.
The subject of series [9] is Saccharomyces cerevisiae. As to the kind of experiment: Antifungal activity against Saccharomyces cerevisiae AD12345678 in YNPG medium containing 1 mg/ml […] after 24 hrs by microdilution method. To be noted: AD12345678, 24 h. The class given is functional.
In series [10] the test system is Candida albicans. As to the kind of experiment: Antifungal activity against fluconazole resistant Candida albicans isolate B4 overexpressing MDR1 in RPMI-1640 buffered medium after 24 hrs by microdilution method. Conditions: Candida albicans, isolate B4, 24 h; read-out: MIC. The class given is functional. The essentials:
as §1

The subject of series [11] is Saccharomyces cerevisiae. As to the kind of experiment: Drug uptake in Saccharomyces cerevisiae AD12345678 at 200 uM pretreated for 10 mins measured after 60 mins by fluorescamine staining. It counts as ADME, organism-based. Conditions: in vivo, 1 h.
The subject of series [12] is Saccharomyces cerevisiae. Description: Antifungal activity against wild type Saccharomyces cerevisiae ATCC 9763 in YNPG medium containing 1 mg/ml […] after 24 hrs by microdilution method. To be noted: ATCC 9763, 24 h. It counts as functional.
Series [13] has as its system Candida albicans. Description: Antifungal activity against fluconazole resistant Candida albicans isolate Gu5 overexpressing CDR1 and CDR2 in RPMI-1640 buffered medium after 24 hrs by microdilution method. To be noted: isolate Gu5, 24 h. The class given is functional. The essentials:
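C. albicans cells were grown in 2% glucose, 1% yeast extract, 1% Bacto peptone medium before testing. CARE-2 fingerprinting confirmed that each pair is a single strain.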

Series [14] concerns Candida albicans. As to the kind of experiment: Antifungal activity against wild type Candida albicans 10261 in RPMI-1640 buffered medium after 24 hrs by microdilution method. It counts as functional. Conditions: Candida albicans, 10261, 24 h; read-out: MIC. The essentials: as §1
Series [15] relates to Saccharomyces cerevisiae. As to the kind of experiment: Antifungal activity against Saccharomyces cerevisiae ADMDR1 expressing Candida albicans MDR1 efflux pump in YNPG-proline medium after 24 hrs by microdilution method. The class given is functional. To be noted: ADMDR1, 24 h.
Series [16] relates to Saccharomyces cerevisiae. As to the kind of experiment: Antifungal activity against Saccharomyces cerevisiae ADCDR2 expressing Candida albicans CDR2 efflux pump in YNPG-proline medium after 24 hrs by microdilution method. To be noted: ADCDR2, 24 h. It counts as functional.
Series [17] concerns Saccharomyces cerevisiae. Description: Antifungal activity against wild type Saccharomyces cerevisiae ATCC 9763 in YNPG-proline medium after 24 hrs by microdilution method. It counts as functional. Conditions: ATCC 9763, 24 h.
Series [18] concerns Saccharomyces cerevisiae. Description: Antifungal activity against Saccharomyces cerevisiae ADCDR1 expressing Candida albicans CDR1 efflux pump in YNPG-proline medium after 24 hrs by microdilution method. The class given is functional. Conditions: ADCDR1, 24 h.
For series [19], the system named is Saccharomyces cerevisiae. As to the kind of experiment: Prodrug stability in Saccharomyces cerevisiae ADCDR2 expressing Candida albicans CDR2 efflux pump assessed as compound cleavage rate measured per mg of protein. It counts as ADME, organism-based. To be noted: in vivo.
The subject of series [20] is Saccharomyces cerevisiae. As to the kind of experiment: Prodrug stability in Saccharomyces cerevisiae AD12345678 assessed as compound cleavage rate measured per mg of protein. The class given is ADME, organism-based. To be noted: in vivo.
Series [21] deals with Saccharomyces cerevisiae. As to the kind of experiment: Prodrug stability in wild type Saccharomyces cerevisiae ATCC 9763 assessed as compound cleavage rate measured per mg of protein. It counts as ADME, organism-based. Conditions: in vivo.
For series [22], the system named is Saccharomyces cerevisiae. As to the kind of experiment: Prodrug stability in Saccharomyces cerevisiae ADMDR1 expressing Candida albicans MDR1 efflux pump assessed as compound cleavage rate measured per mg of protein. Conditions: in vivo. The class given is ADME, organism-based.
Series [23] has as its system Saccharomyces cerevisiae. As to the kind of experiment: Prodrug stability in Saccharomyces cerevisiae ADCDR1 expressing Candida albicans CDR1 efflux pump assessed as compound cleavage rate measured per mg of protein. The class given is ADME, organism-based. To be noted: in vivo.
The subject of series [24] is Saccharomyces cerevisiae. Description: Antifungal activity against Saccharomyces cerevisiae AD12345678 in YNPG-proline medium after 24 hrs by microdilution method. It counts as functional. To be noted: AD12345678, 24 h.
The test system of series [25] is Candida albicans. As to the kind of experiment: Prodrug stability in fluconazole sensitive Candida albicans isolate B3 assessed as compound cleavage rate measured per mg of protein. The class given is ADME, organism-based. To be noted: in vivo.
The test system of series [26] is Candida albicans. Description: Prodrug stability in fluconazole sensitive Candida albicans isolate Gu4 assessed as compound cleavage rate measured per mg of protein. The class given is ADME, organism-based. To be noted: in vivo. The essentials: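 Oligopeptides were incubated with cell extracts of the yeast cells, and their hydrolytic enzymes cleaved them. The amino acids released were quantified by the Cd-ninhydrin method.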

Series [27] deals with Candida albicans. As to the kind of experiment: Prodrug stability in wild type Candida albicans 10261 assessed as compound cleavage rate measured per mg of protein. The class given is ADME, organism-based. To be noted: in vivo.

With `NC(CC(=O)NO)C(=O)O` (centres undefined), the MIC against Saccharomyces cerevisiae [1] was found to be 64 µg/mL (≈ 432 µM); in the series with Candida albicans [3], 256 µg/mL (≈ 1730 µM); with Saccharomyces cerevisiae [5], 64 µg/mL (≈ 432 µM); in the series on Saccharomyces cerevisiae [6], 128 µg/mL (≈ 864 µM); in the series with Candida albicans [7], 256 µg/mL (≈ 1730 µM); against Saccharomyces cerevisiae [9] it was 256 µg/mL (≈ 1730 µM). The MIC turned out to be 256 µg/mL (≈ 1730 µM) in the series with Candida albicans [10], 256 µg/mL (≈ 1730 µM) with Saccharomyces cerevisiae [12], 128 µg/mL (≈ 864 µM) with Candida albicans [13] and 256 µg/mL (≈ 1730 µM) with Candida albicans [14]. Also, the Drug uptake turned out to be 1.25 nmol/min/mg in the series with Saccharomyces cerevisiae [2], 2.25 nmol/min/mg with Saccharomyces cerevisiae [4], 1.69 nmol/min/mg in the series with Saccharomyces cerevisiae [8] and 1.54 nmol/min/mg in the series with Saccharomyces cerevisiae [11].
As to `[N-]=[N+]=CC(=O)OC[C@H](N)C(=O)O` [AZASERINE], the MIC worked out at 1 µg/mL (≈ 5.78 µM) against Saccharomyces cerevisiae [1]; 32 µg/mL (≈ 185 µM) with Candida albicans [3]; 1 µg/mL (≈ 5.78 µM) in the series on Saccharomyces cerevisiae [5]; 2 µg/mL (≈ 11.6 µM) against Saccharomyces cerevisiae [6]; 16 µg/mL (≈ 92.4 µM) with Candida albicans [7]; 2 µg/mL (≈ 11.6 µM) with Saccharomyces cerevisiae [9]. Moreover, the MIC in the series on Candida albicans [10] came out at 32 µg/mL (≈ 185 µM); against Saccharomyces cerevisiae [12], 2 µg/mL (≈ 11.6 µM); against Candida albicans [13] it was 16 µg/mL (≈ 92.4 µM); with Candida albicans [14], 16 µg/mL (≈ 92.4 µM). Also, the Drug uptake with Saccharomyces cerevisiae [2] was 1.7 nmol/min/mg; with Saccharomyces cerevisiae [4], 2.15 nmol/min/mg; in the series with Saccharomyces cerevisiae [8], 1.92 nmol/min/mg; in the series with Saccharomyces cerevisiae [11], 1.75 nmol/min/mg.
Consider `NC(Cc1cccc(F)c1)C(=O)O` (centres undefined) [M-FLUOROPHENYLALANINE], for which the minimum inhibitory concentration (MIC) with Saccharomyces cerevisiae [1] stood at 16 µg/mL (≈ 87.3 µM); in the series with Candida albicans [3] it was 128 µg/mL (≈ 699 µM); against Saccharomyces cerevisiae [5], 16 µg/mL (≈ 87.3 µM); in the series on Saccharomyces cerevisiae [6], 32 µg/mL (≈ 175 µM); with Candida albicans [7], 128 µg/mL (≈ 699 µM); in the series on Saccharomyces cerevisiae [9], 32 µg/mL (≈ 175 µM). Besides, the minimal inhibitory concentration (MIC) in the series with Candida albicans [10] is 128 µg/mL (≈ 699 µM); against Saccharomyces cerevisiae [12], 32 µg/mL (≈ 175 µM); with Candida albicans [13] it was 128 µg/mL (≈ 699 µM); in the series on Candida albicans [14] it was 256 µg/mL (≈ 1400 µM). In addition, the Drug uptake in the series with Saccharomyces cerevisiae [2] turned out to be 1.63 nmol/min/mg; in the series with Saccharomyces cerevisiae [4], 2.57 nmol/min/mg; with Saccharomyces cerevisiae [8], 1.86 nmol/min/mg; in the series on Saccharomyces cerevisiae [11] it was 1.78 nmol/min/mg.
In the case of `CSCC[C@H](NC(=O)[C@@H](N)CCSC)C(=O)N[C@@H](Cc1cccc(F)c1)C(=O)O` (H-Met-Met-[Phe(3-F)]-OH), the Drug uptake is 0.67 nmol/min/mg in the series on Saccharomyces cerevisiae [2], 1.11 nmol/min/mg in the series on Saccharomyces cerevisiae [4], 1.23 nmol/min/mg in the series with Saccharomyces cerevisiae [8] and 0.64 nmol/min/mg with Saccharomyces cerevisiae [11]. Further, the MIC in the series with Candida albicans [3] worked out at 128 µg/mL (≈ 287 µM); against Saccharomyces cerevisiae [15] it was 256 µg/mL (≈ 575 µM); in the series on Candida albicans [7], 128 µg/mL (≈ 287 µM); against Saccharomyces cerevisiae [16], 32 µg/mL (≈ 71.8 µM); against Saccharomyces cerevisiae [17] it was 256 µg/mL (≈ 575 µM); against Saccharomyces cerevisiae [18], 32 µg/mL (≈ 71.8 µM). The minimal inhibitory concentration (MIC) in the series with Candida albicans [10] is 128 µg/mL (≈ 287 µM); against Saccharomyces cerevisiae [24], 512 µg/mL (≈ 1150 µM); with Candida albicans [13], 32 µg/mL (≈ 71.8 µM); in the series with Candida albicans [14], 128 µg/mL (≈ 287 µM). Further, the Stability turned out to be 14 nmol/min in the series with Saccharomyces cerevisiae [19]; 14 nmol/min in the series on Saccharomyces cerevisiae [20]; 14 nmol/min in the series with Saccharomyces cerevisiae [21]; 14 nmol/min with Saccharomyces cerevisiae [22]; 14 nmol/min with Saccharomyces cerevisiae [23]; 20 nmol/min in the series on Candida albicans [25]. For the same compound, the Stability in the series with Candida albicans [26] and in the series on Candida albicans [27] was 20 nmol/min each time.

The term MIC denotes the lowest concentration found to suppress growth.
